Tests used:
[1] = Tumor to muscle ratio of the drug in mouse EMT6 tumor bearing BALB/c mouse at 10 to 20 uCi after 2 hrs; assay type: ADME, tissue-based, Muscle tissue
Summary of the method: (§1)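 Tumor-bearing female Balb/c mice (EMT-6 s.c. allograft, ~0.2 cm3) given 10-20 µCi 18F tracer in saline i.v. via tail vein; ≥4 per group; killed 120 min later. Tissues weighed and gamma-counted; ratio = tumor %ID/g divided by that organ's %ID/g.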

[2] = Tumor to fat ratio of the drug in mouse EMT6 tumor bearing BALB/c mouse at 10 to 20 uCi after 2 hrs; assay type: ADME; summary of the method: as §1
Blood [3] = experiment: Biodistribution in blood of mouse EMT6 tumor bearing BALB/c mouse at 10 to 20 uCi after 5 mins; assay type: ADME, organism-based; conditions: in vivo
Summary of the method: (§2)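 EMT-6 cells (5×10^5 in 100 µL PBS) implanted s.c. in scapular region of female Balb/c mice (~2 months, 17-22 g); studied 7-10 days later at ~0.2 cm3 tumor. 18F tracer 10-20 µCi in 100-150 µL saline via tail vein; ≥4 mice per time point; tissue removed at sacrifice, weighed, gamma-counted; %ID/g calculated.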

Blood [4] = experiment: Biodistribution in blood of mouse EMT6 tumor bearing BALB/c mouse at 10 to 20 uCi after 30 mins; assay type: ADME, organism-based; conditions: in vivo, 0.5 h; summary of the method: as §2
Blood [5] = experiment: Biodistribution in blood of mouse EMT6 tumor bearing BALB/c mouse at 10 to 20 uCi after 60 mins; assay type: ADME, organism-based; conditions: in vivo, 1 h; summary of the method: as §2
Blood [6] = experiment: Biodistribution in blood of mouse EMT6 tumor bearing BALB/c mouse at 10 to 20 uCi after 120 mins; assay type: ADME, organism-based; conditions: in vivo, 2 h; summary of the method: as §2
Lung [7] = experiment: Biodistribution in lung of mouse EMT6 tumor bearing BALB/c mouse at 10 to 20 uCi after 5 mins; assay type: ADME, organism-based; conditions: in vivo; summary of the method: as §2
Lung [8] = experiment: Biodistribution in lung of mouse EMT6 tumor bearing BALB/c mouse at 10 to 20 uCi after 30 mins; assay type: ADME, organism-based; conditions: in vivo, 0.5 h; summary of the method: as §2
Lung [9] = experiment: Biodistribution in lung of mouse EMT6 tumor bearing BALB/c mouse at 10 to 20 uCi after 60 mins; assay type: ADME, organism-based; conditions: in vivo, 1 h; summary of the method: as §2
Lung [10] = experiment: Biodistribution in lung of mouse EMT6 tumor bearing BALB/c mouse at 10 to 20 uCi after 120 mins; assay type: ADME, organism-based; conditions: in vivo, 2 h; summary of the method: as §2
Liver [11] = experiment: Biodistribution in liver of mouse EMT6 tumor bearing BALB/c mouse at 10 to 20 uCi after 5 mins; assay type: ADME, organism-based; conditions: in vivo; summary of the method: as §2
Liver [12] = experiment: Biodistribution in liver of mouse EMT6 tumor bearing BALB/c mouse at 10 to 20 uCi after 30 mins; assay type: ADME, organism-based; conditions: in vivo, 0.5 h; summary of the method: as §2
Liver [13] = experiment: Biodistribution in liver of mouse EMT6 tumor bearing BALB/c mouse at 10 to 20 uCi after 60 mins; assay type: ADME, organism-based; conditions: in vivo, 1 h; summary of the method: as §2
Liver [14] = experiment: Biodistribution in liver of mouse EMT6 tumor bearing BALB/c mouse at 10 to 20 uCi after 120 mins; assay type: ADME, organism-based; conditions: in vivo, 2 h; summary of the method: as §2
Kidney [15] = experiment: Biodistribution in kidney of mouse EMT6 tumor bearing BALB/c mouse at 10 to 20 uCi after 5 mins; assay type: ADME, organism-based; conditions: in vivo; summary of the method: as §2
Kidney [16] = experiment: Biodistribution in kidney of mouse EMT6 tumor bearing BALB/c mouse at 10 to 20 uCi after 30 mins; assay type: ADME, organism-based; conditions: in vivo, 0.5 h; summary of the method: as §2
Kidney [17] = experiment: Biodistribution in kidney of mouse EMT6 tumor bearing BALB/c mouse at 10 to 20 uCi after 60 mins; assay type: ADME, organism-based; conditions: in vivo, 1 h; summary of the method: as §2
Kidney [18] = experiment: Biodistribution in kidney of mouse EMT6 tumor bearing BALB/c mouse at 10 to 20 uCi after 120 mins; assay type: ADME, organism-based; conditions: in vivo, 2 h; summary of the method: as §2
Muscle tissue [19] = experiment: Biodistribution in muscle of EMT6 tumor bearing BALB/c mouse at 10 to 20 uCi after 5 mins; assay type: ADME, organism-based; conditions: in vivo; summary of the method: as §2
Muscle tissue [20] = experiment: Biodistribution in muscle of mouse EMT6 tumor bearing BALB/c mouse at 10 to 20 uCi after 30 mins; assay type: ADME, organism-based; conditions: in vivo, 0.5 h; summary of the method: as §2
Muscle tissue [21] = experiment: Biodistribution in muscle of mouse EMT6 tumor bearing BALB/c mouse at 10 to 20 uCi after 60 mins; assay type: ADME, organism-based; conditions: in vivo, 1 h; summary of the method: as §2
Muscle tissue [22] = experiment: Biodistribution in muscle of mouse EMT6 tumor bearing BALB/c mouse at 10 to 20 uCi after 120 mins; assay type: ADME, organism-based; conditions: in vivo, 2 h; summary of the method: as §2
Adipose tissue [23] = experiment: Biodistribution in fat of mouse EMT6 tumor bearing BALB/c mouse at 10 to 20 uCi after 5 mins; assay type: ADME, organism-based; conditions: in vivo; summary of the method: as §2
Adipose tissue [24] = experiment: Biodistribution in fat of mouse EMT6 tumor bearing BALB/c mouse at 10 to 20 uCi after 30 mins; assay type: ADME, organism-based; conditions: in vivo, 0.5 h; summary of the method: as §2
Adipose tissue [25] = experiment: Biodistribution in fat of mouse EMT6 tumor bearing BALB/c mouse at 10 to 20 uCi after 60 mins; assay type: ADME, organism-based; conditions: in vivo, 1 h; summary of the method: as §2
Adipose tissue [26] = experiment: Biodistribution in fat of mouse EMT6 tumor bearing BALB/c mouse at 10 to 20 uCi after 120 mins; assay type: ADME, organism-based; conditions: in vivo, 2 h; summary of the method: as §2
Heart [27] = experiment: Biodistribution in heart of mouse EMT6 tumor bearing BALB/c mouse at 10 to 20 uCi after 5 mins; assay type: ADME, organism-based; conditions: in vivo; summary of the method: as §2
Heart [28] = experiment: Biodistribution in heart of mouse EMT6 tumor bearing BALB/c mouse at 10 to 20 uCi after 30 mins; assay type: ADME, organism-based; conditions: in vivo, 0.5 h; summary of the method: as §2
Heart [29] = experiment: Biodistribution in heart of mouse EMT6 tumor bearing BALB/c mouse at 10 to 20 uCi after 60 mins; assay type: ADME, organism-based; conditions: in vivo, 1 h; summary of the method: as §2
Heart [30] = experiment: Biodistribution in heart of EMT6 tumor bearing BALB/c mouse at 10 to 20 uCi after 120 mins; assay type: ADME, organism-based; conditions: in vivo, 2 h; summary of the method: as §2
Brain [31] = experiment: Biodistribution in brain of EMT6 tumor bearing BALB/c mouse at 10 to 20 uCi after 5 mins; assay type: ADME, organism-based; conditions: in vivo; summary of the method: as §2
Brain [32] = experiment: Biodistribution in brain of EMT6 tumor bearing BALB/c mouse at 10 to 20 uCi after 30 mins; assay type: ADME, organism-based; conditions: in vivo, 0.5 h; summary of the method: as §2
Brain [33] = experiment: Biodistribution in brain of EMT6 tumor bearing BALB/c mouse at 10 to 20 uCi after 60 mins; assay type: ADME, organism-based; conditions: in vivo, 1 h; summary of the method: as §2
Brain [34] = experiment: Biodistribution in brain of mouse EMT6 tumor bearing BALB/c mouse at 10 to 20 uCi after 120 mins; assay type: ADME, organism-based; conditions: in vivo, 2 h; summary of the method: as §2
Bone [35] = experiment: Biodistribution in bone of mouse EMT6 tumor bearing BALB/c mouse at 10 to 20 uCi after 5 mins; assay type: ADME, organism-based, Bone element; conditions: in vivo; summary of the method: as §2
Bone [36] = experiment: Biodistribution in bone of mouse EMT6 tumor bearing BALB/c mouse at 10 to 20 uCi after 30 mins; assay type: ADME, organism-based, Bone element; conditions: in vivo, 0.5 h; summary of the method: as §2
Bone [37] = experiment: Biodistribution in bone of mouse EMT6 tumor bearing BALB/c mouse at 10 to 20 uCi after 60 mins; assay type: ADME, organism-based, Bone element; conditions: in vivo, 1 h; summary of the method: as §2
Bone [38] = experiment: Biodistribution in bone of mouse EMT6 tumor bearing BALB/c mouse at 10 to 20 uCi after 120 mins; assay type: ADME, organism-based, Bone element; conditions: in vivo, 2 h; summary of the method: as §2
EMT6 [39] = experiment: Biodistribution in tumor of mouse EMT6 tumor bearing BALB/c mouse at 10 to 20 uCi after 5 mins; assay type: ADME, organism-based; conditions: emt6, 5 min; summary of the method: as §2
EMT6 [40] = experiment: Biodistribution in tumor of EMT6 tumor bearing BALB/c mouse 10 to 20 uCi after 30 mins; assay type: ADME, organism-based; conditions: emt6, 0.5 h; summary of the method: as §2
EMT6 [41] = experiment: Biodistribution in tumor of mouse EMT6 tumor bearing BALB/c mouse at 10 to 20 uCi after 60 mins; assay type: ADME, organism-based; conditions: emt6, 1 h; summary of the method: as §2
EMT6 [42] = experiment: Biodistribution in tumor of mouse EMT6 tumor bearing BALB/c mouse at 10 to 20 uCi after 120 mins; assay type: ADME, organism-based; conditions: emt6, 2 h; summary of the method: as §2
[43] = Decrease in tumor to muscle ratio of the drug in mouse EMT6 tumor bearing BALB/c mouse after 1 hr in presence of YUN-143; assay type: ADME; parameters: scale not given: the % may be the effect or the level left
Summary of the method: (§3)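 Blocking: 18F tracer coinjected i.v. with 1 mg/kg cold YUN-143 (σ1/σ2 ligand) into EMT-6 tumor-bearing female Balb/c mice; sacrificed at 60 min; tumor/muscle and tumor/fat ratios from %ID/g of gamma-counted tissues.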

[44] = Decrease in tumor to fat ratio of the drug in mouse EMT6 tumor bearing BALB/c mouse after 1 hr in presence of YUN-143; assay type: ADME; parameters: scale not given: the % may be the effect or the level left; summary of the method: as §3

## COc1cc2c(cc1OC)CN(CCCCNC(=O)c1cc(I)cc(OC)c1OCC[18F])CC2
[1]
  Ratio: 8
[2]
  Ratio: 7
Blood [3]
  Drug uptake: 1.82 % ID/g
Blood [4]
  Drug uptake: 1.23 % ID/g
Blood [5]
  Drug uptake: 0.65 % ID/g
Blood [6]
  Drug uptake: 0.28 % ID/g
Lung [7]
  Drug uptake: 18.47 % ID/g
Lung [8]
  Drug uptake: 3.75 % ID/g
Lung [9]
  Drug uptake: 1.51 % ID/g
Lung [10]
  Drug uptake: 0.74 % ID/g
Liver [11]
  Drug uptake: 15.21 % ID/g
Liver [12]
  Drug uptake: 10.73 % ID/g
Liver [13]
  Drug uptake: 5.57 % ID/g
Liver [14]
  Drug uptake: 2.61 % ID/g
Kidney [15]
  Drug uptake: 19.98 % ID/g
Kidney [16]
  Drug uptake: 7.73 % ID/g
Kidney [17]
  Drug uptake: 3.5 % ID/g
Kidney [18]
  Drug uptake: 1.34 % ID/g
Muscle tissue [19]
  Drug uptake: 2.5 % ID/g
Muscle tissue [20]
  Drug uptake: 0.73 % ID/g
Muscle tissue [21]
  Drug uptake: 0.4 % ID/g
Muscle tissue [22]
  Drug uptake: 0.15 % ID/g
Adipose tissue [23]
  Drug uptake: 4.13 % ID/g
Adipose tissue [24]
  Drug uptake: 1.36 % ID/g
Adipose tissue [25]
  Drug uptake: 0.47 % ID/g
Adipose tissue [26]
  Drug uptake: 0.17 % ID/g
Heart [27]
  Drug uptake: 5.6 % ID/g
Heart [28]
  Drug uptake: 1.54 % ID/g
Heart [29]
  Drug uptake: 0.69 % ID/g
Heart [30]
  Drug uptake: 0.39 % ID/g
Brain [31]
  Drug uptake: 0.71 % ID/g
Brain [32]
  Drug uptake: 0.27 % ID/g
Brain [33]
  Drug uptake: 0.14 % ID/g
Brain [34]
  Drug uptake: 0.08 % ID/g
Bone [35]
  Drug uptake: 2.23 % ID/g
Bone [36]
  Drug uptake: 2.01 % ID/g
Bone [37]
  Drug uptake: 0.93 % ID/g
Bone [38]
  Drug uptake: 0.59 % ID/g
EMT6 [39]
  Drug uptake: 3.05 % ID/g
EMT6 [40]
  Drug uptake: 3.11 % ID/g
EMT6 [41]
  Drug uptake: 2.15 % ID/g
EMT6 [42]
  Drug uptake: 1.15 % ID/g
[43]
  Activity: 50%
[44]
  Activity: 50%

Source: ChEMBL document CHEMBL1145439, “Fluorine-18-labeled benzamide analogues for imaging the sigma2 receptor status of solid tumors with positron emission tomography” (J Med Chem, 2007)
